Source: ChEMBL document CHEMBL1811767, “Quinoxalin-2(1H)-one derivatives as inhibitors against hepatitis C virus” (J Med Chem, 2011)
Active and inactive are the calls of the source. The rule behind the calls is not given here.

Legend:
[1] = system: Hepacivirus hominis; experiment: Inhibition of Hepatitis C virus NS5B polymerase
[2] = system: Hepacivirus hominis; experiment: Inhibition of Hepatitis C virus protease
[3] = Selectivity index, ratio of IC50 for human Huh7ET cells to EC50 for Hepatitis C virus; format: toxicity, cell-based, Huh-7; conditions: read-out: Ratio IC50/EC50
Procedure, shortened: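 SI taken as IC50 (CytoTox-1 viability, Huh 7 ET replicon cells, 72 h) divided by EC50 (replicon luciferase, same cells and exposure); each from four-replicate averages.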

[4] = system: Hepatitis C virus; experiment: Antiviral activity against Hepatitis C virus infected in human Huh7ET cells assessed as inhibition of dicistronic viral RNA replication after 72 hrs by luciferase reporter gene assay; format: functional, organism-based, Hepacivirus hominis; conditions: Huh-7, 72 h
Procedure, shortened: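 HCV replicon Huh 7 ET cells seeded 5000/well in DMEM without G418 overnight; compounds dissolved in DMSO, diluted in DMEM, dose-response. After 72 h, replicon-derived luciferase read by Steady-Glo. Mean of four replicates; EC50 = concentration inhibiting HCV RNA replication by 50%.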

[5] = Cytotoxicity against human Huh7ET cells by CytoTox-one cell proliferation assay; format: cell-based; conditions: Huh-7
Procedure, shortened: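 Parallel plate of replicon Huh 7 ET cells (5000/well, DMEM without G418), compounds from DMSO stocks diluted in DMEM, 72 h. Viability by tetrazolium-based CytoTox-1 proliferation assay. Mean of four replicates; IC50 = concentration decreasing cell viability by 50%.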

[6] = Cytotoxicity against human Huh7ET cells at 20 uM by CytoTox-one cell proliferation assay; format: cell-based; conditions: huh-7, 20 µM
Procedure, shortened: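 Huh 7 ET replicon cells exposed to single 20 μM for 72 h in primary screen; viability by tetrazolium-based CytoTox-1 assay, reported as percent relative to control cells.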

[7] = system: Hepatitis C virus; experiment: Antiviral activity against Hepatitis C virus infected in human Huh7ET cells assessed as inhibition of dicistronic viral RNA replication at 20 uM after 72 hrs by luciferase reporter gene assay; format: functional, Hepacivirus hominis, Huh-7; design: scale not given: the % may be the effect or the level left
Procedure, shortened: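 Primary screen at single 20 μM in replicon Huh 7 ET cells (5000/well, DMEM without G418, overnight seeding). After 72 h exposure, replicon luciferase measured with Steady-Glo. Value expressed as percent inhibition relative to control cells.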

For `CN(c1cc2ncc(=O)[nH]c2cc1Nc1nc(-c2ccccc2)cs1)C1CCCCC1`, the inhibition [1] was “inactive”, the inhibition [2] was “inactive” and the selectivity ratio [3] was 37.4. For the same compound, the EC50 [4] was 1.67 µM and the IC50 [5] was 62.5 µM.
In the case of `CCOC(=O)C1CCN(c2cc3ncc(=O)[nH]c3cc2Nc2nc(-c3ccccc3)cs2)CC1`, the “Cell viability relative to control” value [6] is reported as 59.6% and the Activity [7] is reported as 37.6%.
With `O=c1cnc2cc(OC3CCCCC3)c(Nc3nc(-c4ccccc4)cs3)cc2[nH]1` the “Cell viability relative to control” value [6] was 74.4% and the Activity [7] was 4.9%.
In the case of `O=c1cnc2cc(N3CCOCC3)c(Nc3nc(-c4ccccc4)cs3)cc2[nH]1`, the selectivity ratio [3] is reported as 11.2, the EC50 [4] is reported as 5.19 µM and the IC50 [5] is reported as 58.3 µM.
`CC(C)Cc1nc2cc(N(C)C3CCCCC3)c(Nc3nc(-c4ccccc4)cs3)cc2[nH]c1=O` gave a selectivity ratio [3] of 7.9, an EC50 [4] of 4.19 µM and an IC50 [5] of 33.3 µM.
For `O=c1cnc2cc(N3CCN(c4ccc(F)cc4)CC3)c(Nc3nc(-c4ccccc4)cs3)cc2[nH]1`, the “Cell viability relative to control” value [6] was 84.3% and the Activity [7] was 35%.
With `CN(c1cc2ncc(=O)[nH]c2cc1NC(=N)NCc1ccc(OC(F)(F)F)cc1)C1CCCCC1` the selectivity ratio [3] was 0.9, the EC50 [4] was 3.97 µM and the IC50 [5] was 3.7 µM.
With `O=c1cnc2cc(N3CCCCC3)c(Nc3nc(-c4ccccc4)cs3)cc2[nH]1` the “Cell viability relative to control” value [6] was 35.1% and the Activity [7] was 9%.
For `CCN(CC)c1cc2ncc(=O)[nH]c2cc1Nc1nc(-c2ccccc2)cs1`, the selectivity ratio [3] was 17.9, the EC50 [4] was 1.27 µM and the IC50 [5] was 22.8 µM.
Work on `CN(c1cc2ncc(=O)[nH]c2cc1NC(=S)Nc1ccc(F)cc1)C1CCCCC1` yielded a selectivity ratio [3] of less than 3.2, an EC50 [4] greater than 20 µM and an IC50 [5] of 64.3 µM.
For `COc1ccc(-c2csc(Nc3cc4[nH]c(=O)cnc4cc3N(C)C3CCCCC3)n2)cc1`, the selectivity ratio [3] was less than 0.75, the EC50 [4] was greater than 20 µM and the IC50 [5] was 15 µM.
With `CCN(c1cc2ncc(=O)[nH]c2cc1Nc1nc(-c2ccccc2)cs1)C1CCCCC1` the “Cell viability relative to control” value [6] was 58% and the Activity [7] was 35%.
Work on `CN(c1cc2ncc(=O)[nH]c2cc1Nc1nc(-c2ccco2)cs1)C1CCCCC1` yielded a selectivity ratio [3] of 1, an EC50 [4] of 12.2 µM and an IC50 [5] of 11.9 µM.
